According to ChEMBL document CHEMBL3272166, “Quantitative structure-activity relationships in centrally acting imidazolidines structurally related to clonidine” (J Med Chem, 1977):

Assays:
Rattus norvegicus [1] = assay: Hypotensive activity in iv dosed anesthetized normotensive Wistar rat assessed as maximal decrease in mean arterial pressure; format: functional, Artery; settings: for ED30: Rattus norvegicus, Wistar, Artery, iv
Outline: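 Male Wistar rats (190-220 g) anaesthetised with pentobarbitone sodium 75 mg/kg ip, kept at 37 ± 1 °C, ventilated and heparinised. Carotid arterial pressure recorded; animals outside 100–150 mmHg after ~20 min equilibration discarded. Graded iv doses in saline, with randomised agents and doses and one rat per experiment. Log-dose–response curves of maximal fall in mean pressure gave the dose (μmol/kg) for a 30% decrease (ED30).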

Rattus norvegicus [2] = assay: Hypotensive activity in iv dosed anesthetized normotensive Wistar rat assessed as maximal decrease in mean arterial pressure measured per gram of brain tissue; format: functional, Artery
[3] = Apparent partition coefficient, log P in octanol and 0.1 M phosphate buffer at pH 7.4; format: physicochemical; settings: octanol/0.1 M phosphate buffer
Rattus norvegicus [4] = assay: Hypotensive activity in iv dosed anesthetized normotensive Wistar rat assessed as 30% decrease in mean arterial pressure; settings: Artery

| SMILES | log(1/ED30) (Rattus norvegicus [1]) | ED30 (Rattus norvegicus [1]) [mg/kg] | log(1/ED30) (Rattus norvegicus [2]) | logD [3] | ED30 (Rattus norvegicus [4]) [mg/kg] |
| --- | --- | --- | --- | --- | --- |
| Cc1ccc(N=C2NCCN2)c(C)c1.Cl | -0.56 | 0.81 | 0.86 | -1.66 |  |
| COc1cc(Cl)c(N=C2NCCN2)c(Cl)c1.Cl | -0.78 | 2 | -0.82 | 0.15 |  |
| Cl.Clc1cccc(Br)c1N=C1NCCN1 | 2.22 |  | 1.72 | 0.87 | 0.0029 |
| Cl.Fc1cccc(F)c1N=C1NCCN1 | -0.29 | 0.6 | -0.22 | -0.16 |  |
| Cc1cc(Cl)cc(Cl)c1N=C1NCCN1.Cl | 0.57 | 0.079 | 0.4 | 0.47 |  |
| Cl.Clc1cc(Br)cc(Cl)c1N=C1NCCN1 | 1.03 | 0.06 |  | 1.97 |  |
| Cl.Clc1ccccc1N=C1NCCN1 | 0.15 | 0.17 | 0.67 | -0.67 |  |
| Brc1cc(Br)c(N=C2NCCN2)c(Br)c1.Cl | 0.28 | 0.58 | -0.65 | 2.24 |  |
| Cc1cc(C)c(N=C2NCCN2)c(C)c1.Cl | -0.07 | 0.28 | 0.98 | -1.28 |  |
| Brc1cccc(Br)c1N=C1NCCN1.Cl | 2.04 | 0.0055 | 1.4 | 1.21 |  |
| Cc1ccc(N=C2NCCN2)c(Cl)c1.Cl | 0.68 | 0.053 | 1.07 | -0.48 |  |
| Cl.O=[N+]([O-])c1cc(Cl)c(N=C2NCCN2)c(Cl)c1 | -0.34 | 4.5 | -1.68 | 1.92 |  |
| Cc1cc(Cl)c(N=C2NCCN2)c(Cl)c1.Cl | 1.22 | 0.021 | 0.87 | 0.73 |  |
| Cc1cc(Cl)cc(C)c1N=C1NCCN1.Cl | 0.04 | 0.24 | 0.54 | -0.62 |  |
| Cl.Clc1ccc(N=C2NCCN2)c(Cl)c1 | 0.68 | 0.061 | 0.58 | 0.29 |  |
| Cc1cc(Cl)ccc1N=C1NCCN1.Cl | -0.05 | 0.275 | 0.8 | -1.06 |  |
| Cc1cccc(Cl)c1N=C1NCCN1.Cl | 1.12 | 0.019 | 1.57 | -0.57 |  |
| Cl.Fc1cccc(Cl)c1N=C1NCCN1 | 1.47 | 0.0125 | 1.13 | 0.52 |  |
| Cl.c1ccc(NC2=NCCN2)cc1 | -2.1 | 25 | -0.42 | -1.92 |  |
| Cl.Clc1ccc(Cl)c(N=C2NCCN2)c1 | 0.32 | 0.15 | 0.03 | 0.65 |  |
| Cl.Clc1cc(Cl)c(N=C2NCCN2)c(Cl)c1 |  | 0.021 |  |  |  |
| Cc1cccc(C)c1N=C1NCCN1.Cl | 0.85 | 0.032 | 2.14 | -1.54 |  |
| Cc1cc(C)c(N=C2NCCN2)c(Cl)c1.Cl | 0.52 | 0.08 | 0.83 | -0.36 |  |
| Cl.Clc1cccc(N=C2NCCN2)c1Cl | 1.37 | 0.013 | 1.13 | 0.57 |  |
| Cc1ccccc1N=C1NCCN1.Cl | -0.67 | 0.99 | 0.91 | -1.82 |  |
| Cl.Clc1cccc(Cl)c1NC1=NCCN1 [CLONIDINE HYDROCHLORIDE] | 2.14 |  | 1.78 |  | 0.0027 |
| Cc1cc(Br)cc(C)c1N=C1NCCN1.Cl | -0.36 | 0.7 | -0.1 | -0.28 |  |
